In ChEMBL document CHEMBL3352043, “Discovery of small-molecule inhibitors selectively targeting the DNA-binding domain of the human androgen receptor” (J Med Chem, 2014):
Positions count from the first letter of the chain named. Activity calls are given as the source filed them. The rule behind the calls is not given here.

Key:
Androgen receptor = target: T1, Androgen receptor (Homo sapiens, UniProt P10275); experiment: Inhibition of androgen receptor in human LNCaP cells assessed as inhibition of prostate-specific antigen secretion into media after 3 days; type: cell-based
T1 sequence (P10275 whole entry): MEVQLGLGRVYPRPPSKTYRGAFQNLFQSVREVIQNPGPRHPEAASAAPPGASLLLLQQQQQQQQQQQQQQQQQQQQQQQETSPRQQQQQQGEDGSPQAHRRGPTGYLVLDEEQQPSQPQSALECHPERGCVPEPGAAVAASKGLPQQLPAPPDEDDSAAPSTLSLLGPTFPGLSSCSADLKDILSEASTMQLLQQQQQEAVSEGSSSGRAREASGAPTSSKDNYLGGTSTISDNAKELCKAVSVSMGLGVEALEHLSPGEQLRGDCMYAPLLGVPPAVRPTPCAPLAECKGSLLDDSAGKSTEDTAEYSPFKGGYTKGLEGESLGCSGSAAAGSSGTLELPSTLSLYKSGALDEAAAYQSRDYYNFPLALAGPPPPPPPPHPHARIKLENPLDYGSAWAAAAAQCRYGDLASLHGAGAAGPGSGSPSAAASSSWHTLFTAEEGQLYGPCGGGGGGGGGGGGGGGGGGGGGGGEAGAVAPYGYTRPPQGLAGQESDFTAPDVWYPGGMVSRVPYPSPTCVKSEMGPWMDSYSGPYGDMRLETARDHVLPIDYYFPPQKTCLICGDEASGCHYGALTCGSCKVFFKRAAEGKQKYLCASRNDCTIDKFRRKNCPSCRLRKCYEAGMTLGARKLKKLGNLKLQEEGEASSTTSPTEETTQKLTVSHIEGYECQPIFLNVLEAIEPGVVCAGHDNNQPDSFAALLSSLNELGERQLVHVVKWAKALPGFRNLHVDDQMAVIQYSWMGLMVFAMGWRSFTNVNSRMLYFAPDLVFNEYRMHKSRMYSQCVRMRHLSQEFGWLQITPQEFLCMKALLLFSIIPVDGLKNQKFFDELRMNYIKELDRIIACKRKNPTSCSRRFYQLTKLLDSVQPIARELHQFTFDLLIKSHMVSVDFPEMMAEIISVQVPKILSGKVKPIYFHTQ

[1] = test system: T2, Androgen receptor (Homo sapiens), P10275 [Y594D]; experiment: Inhibition of human androgen receptor Y594D mutant expressed in human PC3 cells assessed as inhibition of transcription activity after 24 hrs by luciferase reporter gene assay; type: cell-based; conditions: PC-3
T2 sequence (whole entry): T1 sequence (P10275 whole entry) with Y594D
In short: (§1)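 PC3 cells were starved 5 days in RPMI 1640 with 5% charcoal-stripped serum and seeded at 5000 cells/well. After 24 h they were cotransfected with AR-V7 or hAR mutant plasmid plus 50 ng ARR3tk-luciferase. At 48 h post-transfection, compounds were added for 24 h with 0.1 nM R1881. Luminescence was read from passive-lysis-buffer lysates; mutant tests used 10 μM.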

[2] = target: T3, Estrogen receptor (Homo sapiens) (UniProt P03372); experiment: Inhibition of ERalpha (unknown origin) transcriptional activity at […]
T3 sequence (whole entry): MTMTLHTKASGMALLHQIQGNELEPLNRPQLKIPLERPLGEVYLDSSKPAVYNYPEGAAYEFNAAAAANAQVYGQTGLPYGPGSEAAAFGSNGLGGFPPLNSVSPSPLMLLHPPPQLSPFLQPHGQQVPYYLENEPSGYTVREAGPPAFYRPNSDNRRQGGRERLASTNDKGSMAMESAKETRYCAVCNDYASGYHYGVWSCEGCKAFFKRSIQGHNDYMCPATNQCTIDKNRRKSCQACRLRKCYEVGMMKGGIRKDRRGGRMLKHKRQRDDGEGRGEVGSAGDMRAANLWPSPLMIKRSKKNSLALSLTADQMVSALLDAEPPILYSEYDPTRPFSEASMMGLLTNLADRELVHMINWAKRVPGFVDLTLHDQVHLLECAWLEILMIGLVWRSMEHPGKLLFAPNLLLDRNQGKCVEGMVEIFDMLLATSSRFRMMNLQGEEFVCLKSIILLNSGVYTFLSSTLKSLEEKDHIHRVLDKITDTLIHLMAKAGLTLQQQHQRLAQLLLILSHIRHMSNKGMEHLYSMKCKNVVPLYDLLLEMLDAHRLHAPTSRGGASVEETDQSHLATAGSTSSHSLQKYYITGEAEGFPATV
In short: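 MCF-7 cells stably carrying an ERE-luciferase reporter were stimulated with 1 nM estradiol and treated with compound. Luciferase luminescence was read from passive-lysis-buffer lysates.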

[3] = target: T4, Androgen receptor (Homo sapiens) (UniProt P10275); experiment: Displacement of androgen from androgen receptor (unknown origin) by Polarscreen competitor green assay
T4 sequence (whole entry): T1 sequence (P10275 whole entry)

[4] = target: T4, Androgen receptor (Homo sapiens); experiment: Inhibition of androgen receptor V7 (unknown origin) expressed in human PC3 cells assessed as inhibition of transcription activity after 24 hrs by luciferase reporter gene assay; type: cell-based; conditions: PC-3; in short: as §1

| IC50 (Androgen receptor) [nM] | inhibition [1] | inhibition [2] | inhibition [3] | inhibition [4] | Activity [3] | SMILES |
| --- | --- | --- | --- | --- | --- | --- |
| 170 | inactive | inactive | inactive | Dose-dependent effect | – | Brc1ncn(-c2csc(N3CCOCC3)n2)c1Br |
| 280 | inactive | inactive | – | Dose-dependent effect | inactive | c1ccc(-c2csc(N3CCOCC3)n2)cc1 |
